Assay results: ChEMBL document CHEMBL4364341, “Radiosensitization of Head and Neck Squamous Cell Carcinoma (HNSCC) by a Podophyllotoxin” (ACS Med Chem Lett, 2019)
Calls of active or inactive are those of the source. The rule behind the calls is not given here.

What was measured:
[1] = tested on: FaDu; assay: Synergistic antiproliferative activity against human FADU cells assessed as combination index at 0.05 uM preincubated for 1 hr followed by irradiation with 10 Gy IR and measured after 6 days by MTT assay; type: functional
Procedure, shortened: (§1)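 Combination index was calculated by the Chou–Talalay median-effect method from the 6-day MTT viability data of the single-plate compound/X-ray (2.5, 5, 10 Gy) design. CI < 1 denotes synergy, CI = 1 additivity and CI > 1 antagonism.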

[2] = tested on: SCC-25; assay: Synergistic antiproliferative activity against human SCC25 cells assessed as fractional inhibition at 0.05 uM preincubated for 1 hr followed by irradiation with 10 Gy IR and measured after 6 days by MTT assay (reference value: 0.347); type: functional
Procedure, shortened: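 SCC-25 cells seeded 1000/well in 96-well plates in DMEM/10% FBS and left 24 h. Drug or vehicle added, then after 1 h X-irradiated to 2.5, 5 or 10 Gy on one plate using a shifted lead shield. Plates incubated 6 days, then MTT (0.5 mg/mL, 45 min), DMSO solubilisation, absorbance at 570 nm. Fractional inhibition = 1 − fraction of surviving cells.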

[3] = tested on: SCC-25; assay: Inhibition of cell migration in human SCC25 cells at 0.5 uM incubated for 12 and 24 hrs by microscopic analysis; type: functional, cell-based
Procedure, shortened: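 Scratch assay: 10^5 cells/well were grown to confluence in 12-well plates, with mitomycin C to block proliferation. Cells were treated with compound for 24 h, with or without 5 Gy IR, then scratched with a pipette tip, washed with PBS and given fresh medium. Imaging was at 0, 6, 12 and 24 h. % migration = gap decrease relative to the 0 h gap.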

[4] = tested on: FaDu; assay: Synergistic antiproliferative activity against human FADU cells assessed as combination index at 0.5 uM preincubated for 1 hr followed by irradiation with 2.5 Gy IR and measured after 6 days by MTT assay; type: functional; procedure, shortened: as §1
[5] = tested on: FaDu; assay: Synergistic antiproliferative activity against human FADU cells assessed as fractional inhibition at 5 uM preincubated for 1 hr followed by irradiation with 10 Gy IR and measured after 6 days by MTT assay (reference value: 0.388); type: functional
Procedure, shortened: (§2)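 FaDu or SCC-25 cells were grown in DMEM with 10% FBS at 37 °C and 5% CO2. They were seeded at 1000 cells/well in 96-well plates for 24 h, then dosed with compound (fresh DMSO stock diluted in medium) or vehicle. After 1 h, X-rays were given with a sliding 5 mm lead shield, so one plate held 0, 2.5, 5 and 10 Gy columns. After 6 days, MTT (0.5 mg/mL, 45 min) was added, then DMSO, and A570 was read. Values were normalised to the unirradiated vehicle control. Fractional inhibition = 1 − surviving fraction.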

[6] = tested on: FaDu; assay: Synergistic antiproliferative activity against human FADU cells assessed as combination index at 0.05 uM preincubated for 1 hr followed by irradiation with 2.5 Gy IR and measured after 6 days by MTT assay; type: functional; procedure, shortened: as §1
[7] = tested on: SCC-25; assay: Synergistic induction of apoptosis in human SCC25 cells assessed as increase in caspase at 0.5 uM followed by irradiation with 5 Gy IR incubated for 48 hrs by luminescence based analysis; type: functional, cell-based
[8] = tested on: SCC-25; assay: Synergistic antiproliferative activity against human SCC25 cells assessed as combination index at 5 uM preincubated for 1 hr followed by irradiation with 2.5 Gy IR and measured after 6 days by MTT assay; type: functional
Procedure, shortened: (§3)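 SCC-25 cells grown in DMEM with 10% FBS at 37 °C, 5% CO2, seeded 1000 cells/well in 96-well plates and left 24 h. Drug in DMSO, diluted in complete medium, added 1 h before X-irradiation. A movable 5 mm lead shield gave 0, 2.5, 5 or 10 Gy on one plate. After 6 days, MTT readout at 570 nm. Combination index by Chou–Talalay from viability data.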

[9] = tested on: FaDu; assay: Synergistic antiproliferative activity against human FADU cells assessed as combination index at 0.005 uM preincubated for 1 hr followed by irradiation with 5 Gy IR and measured after 6 days by MTT assay; type: functional; procedure, shortened: as §1
[10] = tested on: FaDu; assay: Synergistic antiproliferative activity against human FADU cells assessed as fractional inhibition at 0.005 uM preincubated for 1 hr followed by irradiation with 2.5 Gy IR and measured after 6 days by MTT assay (reference value: 0.131); type: functional; procedure, shortened: as §2
[11] = tested on: SCC-25; assay: Synergistic antiproliferative activity against human SCC25 cells assessed as combination index at 0.05 uM preincubated for 1 hr followed by irradiation with 2.5 Gy IR and measured after 6 days by MTT assay; type: functional; procedure, shortened: as §3
[12] = tested on: FaDu; assay: Synergistic antiproliferative activity against human FADU cells assessed as reduction in cell viability at 1 uM preincubated for 1 hr followed by irradiation with 5 Gy IR and measured after 6 days by MTT assay relative to control; type: functional; settings: light or radiation study; procedure, shortened: as §2
[13] = molecular target: T1, Nuclear factor erythroid 2-related factor 2 (Homo sapiens) (UniProt Q16236); assay: Synergistic inhibition of Nrf2 in human FADU cells at 0.5 uM followed by irradiation with 5 Gy IR incubated for 48 hrs by immunofluorescence analysis; type: cell-based
T1 sequence (whole entry): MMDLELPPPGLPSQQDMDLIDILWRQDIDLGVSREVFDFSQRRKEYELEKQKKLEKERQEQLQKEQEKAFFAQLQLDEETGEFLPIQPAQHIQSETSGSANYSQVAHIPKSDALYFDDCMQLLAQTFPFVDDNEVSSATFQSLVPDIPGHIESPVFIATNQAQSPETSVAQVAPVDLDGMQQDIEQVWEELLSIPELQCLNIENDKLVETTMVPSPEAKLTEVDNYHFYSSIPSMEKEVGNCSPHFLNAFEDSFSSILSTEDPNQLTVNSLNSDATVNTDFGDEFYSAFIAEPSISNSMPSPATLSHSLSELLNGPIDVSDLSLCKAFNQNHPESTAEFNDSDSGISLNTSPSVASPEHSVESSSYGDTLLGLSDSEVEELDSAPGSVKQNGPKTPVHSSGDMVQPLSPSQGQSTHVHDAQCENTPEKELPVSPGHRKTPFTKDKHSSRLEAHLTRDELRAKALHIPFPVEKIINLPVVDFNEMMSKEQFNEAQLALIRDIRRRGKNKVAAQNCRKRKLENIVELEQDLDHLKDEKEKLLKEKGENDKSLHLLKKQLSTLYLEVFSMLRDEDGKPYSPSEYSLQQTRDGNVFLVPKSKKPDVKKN

[14] = tested on: SCC-25; assay: Synergistic induction of apoptosis in human SCC25 cells at 0.5 uM followed irradiation with 5Gy IR by annexin V FITC and propidium iodide staining based flow cytometry; type: functional, cell-based; settings: TDE = time-dependent effect
Procedure, shortened: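 FaDu or SCC-25 cells, untreated, given 5 Gy IR, drug, or both. Apoptotic cells measured by annexin V flow cytometry 48 h after treatment. Percentage compared with control by t test.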

[15] = tested on: SCC-25; assay: Synergistic antiproliferative activity against human SCC25 cells assessed as combination index at 0.005 uM preincubated for 1 hr followed by irradiation with 10 Gy IR and measured after 6 days by MTT assay; type: functional; procedure, shortened: as §1
[16] = tested on: SCC-25; assay: Synergistic antiproliferative activity against human SCC25 cells assessed as combination index at 0.005 uM preincubated for 1 hr followed by irradiation with 2.5 Gy IR and measured after 6 days by MTT assay; type: functional; procedure, shortened: as §3

Q: Which CI [1] does the source give for `COc1ccc2c(c1)N(CCO)C1=C(C(=O)OC1)C2c1ccccc1` (stereo unspecified) here?
A: 0.572

Q: What about the “fractional inhibitory concentration index (FICI)” value [2] of the same compound?
A: 0.379

Q: And the inhibition [3]?
A: inactive

Q: What about the CI [4] of the same compound?
A: 0.377

Q: And the “fractional inhibitory concentration index (FICI)” value [5]?
A: 0.681

Q: And the CI [6]?
A: 0.234

Q: And the Activity [7]?
A: Active

Q: What about the CI [8] of the same compound?
A: 1.244

Q: And the CI [9]?
A: 1.822

Q: And the “fractional inhibitory concentration index (FICI)” value [10]?
A: 0.236

Q: What about the CI [11] of the same compound?
A: 0.835

Q: What about the inhibition at 1 µM [12] of the same compound?
A: 48%

Q: What about the inhibition [13] of the same compound?
A: Active

Q: What about the Activity [14] of the same compound?
A: Tde

Q: And the CI [15]?
A: 1.021

Q: What about the CI [16] of the same compound?
A: 1.216
